# From ChEMBL document CHEMBL3784974, “Design and Structural Characterization of Potent and Selective Inhibitors of Phosphatidylinositol 4 Kinase IIIβ” (J Med Chem, 2016)
# Experiments:
# [1] = molecular target: Phosphatidylinositol 4-kinase type 2-alpha (Homo sapiens) (UniProt Q9BTU6); experiment: Inhibition of flag-tagged recombinant PI4K2alpha (unknown origin) transfected in HEK293T cells upto 20 uM preincubated for 15 mins followed by addition of cold ATP/gamma32P-ATP measured after 25 mins; format: cell-based; conditions: HEK-293T
# Outline: (§1)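 Enzymes cloned from DNASU plasmids, FLAG-tagged, transfected into HEK293T and FLAG-immunoprecipitated, eluted with FLAG peptide. 15 min inhibitor preincubation, 25 min reaction in 20 mM Bis-Tris propane pH 7.5, 10 mM MgCl2, 0.075 mM Triton X-100, 0.5 mM EGTA, 1 mM DTT, 100 µM PI, 500 ng/µL BSA, 2% DMSO, 10 µM ATP, 2 uCi γ32P-ATP; phosphorimaging.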
# [2] = molecular target: T1, Phosphatidylinositol 4,5-bisphosphate 3-kinase catalytic subunit delta isoform (Homo sapiens, UniProt O00329); experiment: Inhibition of histidine-tagged recombinant human full length PI3Kdelta expressed in baculovirus preincubated for 15 mins followed by addition of cold ATP/gamma32P-ATP measured after 20 mins in presence of MgCl2
# T1 sequence (O00329 whole entry): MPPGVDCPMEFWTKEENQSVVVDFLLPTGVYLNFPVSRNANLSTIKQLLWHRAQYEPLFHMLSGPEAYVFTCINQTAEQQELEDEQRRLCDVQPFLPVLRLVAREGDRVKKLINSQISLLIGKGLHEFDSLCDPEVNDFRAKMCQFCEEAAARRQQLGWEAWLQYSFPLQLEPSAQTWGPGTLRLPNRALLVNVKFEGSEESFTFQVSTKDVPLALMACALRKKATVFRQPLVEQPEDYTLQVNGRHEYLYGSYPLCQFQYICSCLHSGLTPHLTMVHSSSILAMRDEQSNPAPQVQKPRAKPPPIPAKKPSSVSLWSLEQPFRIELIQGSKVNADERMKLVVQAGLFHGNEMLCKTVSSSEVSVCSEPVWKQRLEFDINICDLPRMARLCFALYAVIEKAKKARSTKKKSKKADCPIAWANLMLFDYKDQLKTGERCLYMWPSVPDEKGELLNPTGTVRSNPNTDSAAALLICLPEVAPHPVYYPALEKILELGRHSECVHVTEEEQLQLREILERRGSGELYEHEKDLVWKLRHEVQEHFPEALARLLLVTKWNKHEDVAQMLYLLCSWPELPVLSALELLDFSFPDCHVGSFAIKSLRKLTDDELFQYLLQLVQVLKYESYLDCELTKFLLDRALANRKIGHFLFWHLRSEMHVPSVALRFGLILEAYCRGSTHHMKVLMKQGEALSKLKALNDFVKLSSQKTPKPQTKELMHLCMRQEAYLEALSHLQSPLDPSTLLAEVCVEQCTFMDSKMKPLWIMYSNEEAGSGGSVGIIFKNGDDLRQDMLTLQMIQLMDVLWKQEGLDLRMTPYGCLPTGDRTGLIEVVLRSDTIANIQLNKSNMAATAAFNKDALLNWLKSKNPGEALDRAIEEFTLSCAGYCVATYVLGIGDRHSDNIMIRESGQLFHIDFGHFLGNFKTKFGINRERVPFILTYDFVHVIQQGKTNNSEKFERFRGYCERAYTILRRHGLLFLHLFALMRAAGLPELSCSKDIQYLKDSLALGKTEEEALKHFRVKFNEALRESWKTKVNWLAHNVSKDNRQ
# Outline: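 Final: 50 mM HEPES pH 7.5, 100 mM NaCl, 0.03% CHAPS, 10 mM MgCl2, 1 mM EGTA, 2 mM DTT, 80 µM PIP2 (PIP2:DOPS:DOPC), 500 ng/µL BSA, 2% DMSO, 10 µM ATP, 2.5 uCi γ32P-ATP. Nitrocellulose capture, phosphorimaging.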
# [3] = molecular target: Phosphatidylinositol 4-kinase type 2-beta (Homo sapiens) (UniProt Q8TCG2); experiment: Inhibition of flag-tagged recombinant PI4K2beta (unknown origin) transfected in HEK293T cells upto 20 uM preincubated for 15 mins followed by addition of cold ATP/gamma32P-ATP measured after 25 mins; format: cell-based; conditions: HEK-293T; outline: as §1
# [4] = Inhibition of N-terminal flag-tagged recombinant human full length PI4K3alpha expressed in baculovirus infected Sf21 insect cells preincubated for 15 mins followed by addition of cold ATP/gamma32P-ATP measured after 25 mins
# Outline: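 Purchased PI4KIIIα at 1.2 nM; 15 min inhibitor preincubation, 25 min reaction in 20 mM Bis-Tris propane pH 7.5, 10 mM MgCl2, 0.075 mM Triton X-100, 0.5 mM EGTA, 1 mM DTT, 100 µM PI (PI:DOPS:DOPC), 500 ng/µL BSA, 2% DMSO, 10 µM ATP, 2 uCi γ32P-ATP. Radiolabel captured on nitrocellulose, phosphorimaged.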
# [5] = molecular target: Phosphatidylinositol 4,5-bisphosphate 3-kinase catalytic subunit alpha isoform (Homo sapiens, UniProt P42336); experiment: Inhibition of N-terminal histidine6-tagged recombinant human full length PI3Kalpha expressed in baculovirus infected Sf21 insect cells preincubated for 15 mins followed by addition of cold ATP/gamma32P-ATP measured after 15 mins
# Outline: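 Radiometric membrane-capture lipid kinase assay. Enzyme premixed with PIP2:DOPS:DOPC vesicles and BSA. Inhibitor diluted in 10% DMSO/kinase buffer, preincubated 15 min, then cold ATP plus γ32P-ATP added and run 15 min. Final conditions: 50mM HEPES pH 7.5, 100mM NaCl, 0.03% CHAPS, 10mM MgCl2, 1mM EGTA, 2mM DTT, 3.3nM PI3Kα, 80µM PIP2, 500ng/µL BSA, 2% DMSO, 10µM ATP, 2uCi γ32P-ATP. Product spotted onto nitrocellulose, washed in 1M NaCl/1% phosphoric acid, phosphorimaged.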
# [6] = Cytotoxicity against human Huh7.5 cells after 3 days by presto blue assay; format: cell-based, Huh-7
# Outline: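 Huh7.5 cells stably infected with J6/JFH1-GLuc, kept in DMEM/10% FBS, glutamine, NEAA, pen/strep at 37 °C, 5% CO2. 10,000 cells/well; serially diluted compound added 1 h after plating; 3-day incubation. Replication read as Gaussia luciferase activity in supernatant; viability by Presto Blue.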
# [7] = molecular target: Phosphatidylinositol 3-kinase catalytic subunit type 3 (Homo sapiens, UniProt Q8NEB9); experiment: Inhibition of GST-tagged recombinant human full length VPS34 expressed in baculovirus preincubated for 15 mins followed by addition of cold ATP/gamma32P-ATP measured after 1 hr in presence of MnCl2
# Outline: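 Radiometric membrane-capture assay, 10 nM purchased vps34, 15 min preincubation with inhibitor, then 1 h reaction. Final: 50 mM HEPES pH 7.5, 0.1% CHAPS, 2mM MnCl2, 1 mM EGTA, 2 mM DTT, 100 µM PI in PI:DOPS:DOPC, 500 ng/µL BSA, 2% DMSO, 10 µM ATP, 2.5 uCi γ32P-ATP; spots washed, phosphorimaged.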
# [8] = molecular target: Phosphatidylinositol 4,5-bisphosphate 3-kinase catalytic subunit gamma isoform (Homo sapiens, UniProt P48736); experiment: Inhibition of histidine-tagged recombinant human full length PI3Kgamma expressed in insect cells preincubated for 15 mins followed by addition of cold ATP/gamma32P-ATP measured after 15 mins in presence of MgCl2
# Chain of Phosphatidylinositol 4,5-bisphosphate 3-kinase catalytic subunit gamma isoform (P48736 whole entry, canonical isoform): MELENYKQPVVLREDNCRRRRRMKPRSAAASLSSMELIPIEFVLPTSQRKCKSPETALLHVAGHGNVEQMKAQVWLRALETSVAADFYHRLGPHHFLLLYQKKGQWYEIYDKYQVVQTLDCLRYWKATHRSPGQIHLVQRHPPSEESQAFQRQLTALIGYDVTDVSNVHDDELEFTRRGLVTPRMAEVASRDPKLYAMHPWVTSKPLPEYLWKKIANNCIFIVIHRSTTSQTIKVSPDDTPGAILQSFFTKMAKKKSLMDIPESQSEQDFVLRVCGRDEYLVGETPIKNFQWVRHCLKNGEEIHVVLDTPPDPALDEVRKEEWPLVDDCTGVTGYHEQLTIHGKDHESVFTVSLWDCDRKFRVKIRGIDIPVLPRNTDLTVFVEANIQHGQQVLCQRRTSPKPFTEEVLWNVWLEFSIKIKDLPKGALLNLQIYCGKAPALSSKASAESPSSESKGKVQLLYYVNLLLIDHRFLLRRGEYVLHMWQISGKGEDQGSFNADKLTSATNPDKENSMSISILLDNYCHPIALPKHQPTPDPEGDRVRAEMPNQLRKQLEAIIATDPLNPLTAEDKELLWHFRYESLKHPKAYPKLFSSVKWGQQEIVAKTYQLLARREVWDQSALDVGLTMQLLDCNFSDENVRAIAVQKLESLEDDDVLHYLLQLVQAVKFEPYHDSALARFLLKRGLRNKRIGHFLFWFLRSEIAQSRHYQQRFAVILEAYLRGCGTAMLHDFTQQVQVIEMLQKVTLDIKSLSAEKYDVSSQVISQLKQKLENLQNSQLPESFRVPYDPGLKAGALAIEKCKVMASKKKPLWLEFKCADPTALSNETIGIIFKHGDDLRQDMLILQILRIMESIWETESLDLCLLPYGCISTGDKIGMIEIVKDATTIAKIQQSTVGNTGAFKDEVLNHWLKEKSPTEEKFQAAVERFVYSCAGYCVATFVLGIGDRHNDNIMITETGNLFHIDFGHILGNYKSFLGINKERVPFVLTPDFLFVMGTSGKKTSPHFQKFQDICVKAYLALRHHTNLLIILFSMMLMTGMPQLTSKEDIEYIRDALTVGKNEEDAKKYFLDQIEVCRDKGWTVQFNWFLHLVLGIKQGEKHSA
# Chain of Phosphatidylinositol 4-kinase type 2-beta (Homo sapiens) (Q8TCG2 whole entry): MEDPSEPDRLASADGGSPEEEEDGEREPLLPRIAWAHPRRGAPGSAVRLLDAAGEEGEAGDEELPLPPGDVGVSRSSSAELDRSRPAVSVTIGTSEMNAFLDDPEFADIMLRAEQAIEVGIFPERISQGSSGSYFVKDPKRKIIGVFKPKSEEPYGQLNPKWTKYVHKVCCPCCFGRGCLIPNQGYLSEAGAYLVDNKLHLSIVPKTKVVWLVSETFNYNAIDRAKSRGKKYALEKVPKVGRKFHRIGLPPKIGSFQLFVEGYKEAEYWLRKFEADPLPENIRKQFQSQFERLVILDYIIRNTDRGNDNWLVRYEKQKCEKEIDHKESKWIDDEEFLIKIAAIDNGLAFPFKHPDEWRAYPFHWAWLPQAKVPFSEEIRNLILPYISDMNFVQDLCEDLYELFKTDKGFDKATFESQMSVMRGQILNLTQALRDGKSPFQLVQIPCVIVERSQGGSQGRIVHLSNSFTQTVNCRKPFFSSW
# Chain of Phosphatidylinositol 4,5-bisphosphate 3-kinase catalytic subunit alpha isoform (P42336 whole entry, canonical isoform): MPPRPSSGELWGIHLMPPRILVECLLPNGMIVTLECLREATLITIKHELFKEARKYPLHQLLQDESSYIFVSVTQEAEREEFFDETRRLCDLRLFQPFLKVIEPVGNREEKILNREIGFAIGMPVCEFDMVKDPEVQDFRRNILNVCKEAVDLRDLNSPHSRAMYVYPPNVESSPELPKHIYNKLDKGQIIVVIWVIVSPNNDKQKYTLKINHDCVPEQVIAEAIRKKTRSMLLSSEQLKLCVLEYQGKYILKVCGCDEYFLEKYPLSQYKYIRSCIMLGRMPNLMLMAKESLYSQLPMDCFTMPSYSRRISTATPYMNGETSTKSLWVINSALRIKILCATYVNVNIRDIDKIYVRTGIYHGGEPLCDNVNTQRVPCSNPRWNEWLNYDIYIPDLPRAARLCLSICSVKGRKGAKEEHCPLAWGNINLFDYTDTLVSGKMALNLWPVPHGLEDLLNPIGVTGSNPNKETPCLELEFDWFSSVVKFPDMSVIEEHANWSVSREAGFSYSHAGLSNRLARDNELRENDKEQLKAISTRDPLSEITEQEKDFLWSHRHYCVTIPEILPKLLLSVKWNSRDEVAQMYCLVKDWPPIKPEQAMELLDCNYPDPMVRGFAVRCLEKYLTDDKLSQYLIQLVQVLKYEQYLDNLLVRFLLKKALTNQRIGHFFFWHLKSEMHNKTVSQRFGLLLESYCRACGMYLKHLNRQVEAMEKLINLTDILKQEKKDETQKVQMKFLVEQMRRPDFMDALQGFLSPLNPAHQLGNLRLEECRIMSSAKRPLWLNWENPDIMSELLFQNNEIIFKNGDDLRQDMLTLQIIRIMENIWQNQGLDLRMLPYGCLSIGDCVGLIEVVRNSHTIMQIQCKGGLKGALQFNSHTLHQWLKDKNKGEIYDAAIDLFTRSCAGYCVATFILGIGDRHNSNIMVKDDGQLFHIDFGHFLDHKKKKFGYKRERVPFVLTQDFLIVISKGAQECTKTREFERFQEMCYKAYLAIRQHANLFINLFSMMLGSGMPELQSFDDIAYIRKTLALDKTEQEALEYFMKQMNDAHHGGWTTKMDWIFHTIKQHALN
# Chain of Phosphatidylinositol 3-kinase catalytic subunit type 3 (Q8NEB9 whole entry): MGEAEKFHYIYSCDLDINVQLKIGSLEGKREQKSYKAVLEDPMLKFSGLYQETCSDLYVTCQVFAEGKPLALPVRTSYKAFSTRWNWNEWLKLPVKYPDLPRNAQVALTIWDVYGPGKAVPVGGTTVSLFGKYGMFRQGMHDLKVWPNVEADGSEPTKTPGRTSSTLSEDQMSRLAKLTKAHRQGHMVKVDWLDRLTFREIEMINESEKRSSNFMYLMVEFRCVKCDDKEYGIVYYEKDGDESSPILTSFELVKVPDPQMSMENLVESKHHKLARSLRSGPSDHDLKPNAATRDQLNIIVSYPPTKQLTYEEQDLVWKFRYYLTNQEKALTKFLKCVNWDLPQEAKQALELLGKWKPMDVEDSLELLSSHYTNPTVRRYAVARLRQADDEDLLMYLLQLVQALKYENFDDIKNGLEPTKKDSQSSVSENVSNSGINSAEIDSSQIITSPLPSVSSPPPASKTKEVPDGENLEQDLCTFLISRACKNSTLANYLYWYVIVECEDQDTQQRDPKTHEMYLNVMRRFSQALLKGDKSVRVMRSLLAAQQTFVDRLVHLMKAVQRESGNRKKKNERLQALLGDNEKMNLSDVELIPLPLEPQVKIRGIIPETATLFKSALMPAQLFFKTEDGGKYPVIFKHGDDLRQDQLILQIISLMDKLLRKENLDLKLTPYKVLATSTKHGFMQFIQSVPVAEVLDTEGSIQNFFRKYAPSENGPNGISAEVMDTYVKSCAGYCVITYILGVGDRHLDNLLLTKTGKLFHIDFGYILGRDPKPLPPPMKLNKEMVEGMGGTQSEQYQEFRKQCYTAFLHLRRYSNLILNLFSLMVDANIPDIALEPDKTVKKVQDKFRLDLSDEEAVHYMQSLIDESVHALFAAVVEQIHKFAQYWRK
# Chain of Phosphatidylinositol 4-kinase type 2-alpha (Homo sapiens) (Q9BTU6 whole entry): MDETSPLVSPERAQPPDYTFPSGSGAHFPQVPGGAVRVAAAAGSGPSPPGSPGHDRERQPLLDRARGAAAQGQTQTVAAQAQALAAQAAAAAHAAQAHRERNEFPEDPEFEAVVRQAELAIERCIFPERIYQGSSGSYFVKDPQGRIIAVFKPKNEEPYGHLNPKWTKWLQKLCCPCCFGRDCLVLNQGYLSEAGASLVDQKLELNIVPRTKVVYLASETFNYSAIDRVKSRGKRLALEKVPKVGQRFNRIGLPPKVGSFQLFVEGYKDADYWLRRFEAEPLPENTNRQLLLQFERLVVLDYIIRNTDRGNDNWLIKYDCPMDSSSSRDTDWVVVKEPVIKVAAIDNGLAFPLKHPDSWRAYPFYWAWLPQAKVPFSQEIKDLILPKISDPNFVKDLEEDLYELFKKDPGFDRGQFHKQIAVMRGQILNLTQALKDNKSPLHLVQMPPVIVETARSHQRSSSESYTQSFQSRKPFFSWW
Structure (SMILES),inhibition [1],IC50 [2],inhibition [3],IC50 [4],IC50 [5],CC50 at 72 h [6],IC50 [7],IC50 [8]
COc1ccc(-c2sc(NC(=O)C(C)(C)C)nc2C)cc1S(=O)(=O)Nc1ccc(O)cc1,< 20%,720 nM,< 20%,3000 nM,10 µM,32 µM,> 20 µM,20 µM
COc1ccc(-c2sc(NC(=O)C3CCCC3)nc2C)cc1S(=O)(=O)Nc1ccc(O)cc1,< 50%,152 nM,< 50%,2600 nM,2 µM,14 µM,> 20 µM,1.05 µM
